Experimental data gathered from unrelated publications.
Protocols differ between the studies behind these lines.
CYP3A4: Cytochrome P450 3A4 (CYP3A4, Homo sapiens, UniProt P08684)

Compound	tested on	assay	test system	setting	endpoint	value
CN(C)c1ncnc2c1ncn2[C@@H]1O[C@H](CCl)[C@@H](NC(=O)[C@@H](CSC(c2ccccc2)c2ccccc2)NC(=O)OC(C)(C)C)[C@H]1O	Vero	cell growth or viability, MTT			CC50	67.4 µM
Cc1ccc(C(=O)Nc2ccc(CN3CCN(C)CC3)c(C(F)(F)F)c2)cc1C#Cc1cnc2[nH]ncc2c1			human, plasma	oral, 20 mg, healthy volunteers	Vd/F	8220 L
CC(=O)OC[C@@]1(COC(=O)c2ccccc2)O[C@H]1/C=C\COC(=O)c1ccccc1	RAW264.7	cell growth or viability, MTT		15 µM, 24 h	viability	99.8%
CNC(=O)n1ccc2cc(Oc3ccnc(NC(=O)c4ccc(C5CCN(CCO)CC5)cc4)c3)c(OCCOC)cc21			human, plasma	oral, 35 mg, single dose, fasted, healthy volunteers	Vd/F	11800 L
COc1ccc2c(c1)C[C@]1(OC)C(=O)/C(=C(O)\C=C\c3ccccc3)C(=O)C[C@]1(OC)O2	RAW264.7	cell growth or viability, MTT		15 µM, 24 h	viability	92.8%
CC(=O)O[C@@]12CO[C@@H]1C[C@H](O)[C@@]1(C)C(=O)[C@H](O)C3=C(C)[C@@H](OC(=O)[C@H](O)[C@@H](NC(=O)OC(C)(C)C)c4ccccc4)C[C@@](O)([C@@H](OC(=O)c4ccccc4)[C@H]21)C3(C)C			male Kunming mouse, lung	oral, 20 mg/kg	Cmax	142 ng/g
Cl.[2H]C([2H])([2H])CC(=O)c1cnc(NC(=O)C2CC2)cc1Nc1cccc(-c2ncn(C([2H])([2H])[2H])n2)c1OC			human, plasma	oral, 10 mg, multiple doses, once daily, fasted	Vd/F	167 L
Cn1cc(Nc2nc(N)nc(-c3cccc(-n4ccc5cc(C6CC6)cc(F)c5c4=O)c3CO)n2)cn1			human, plasma	oral, 900 mg, single dose, fasted, suspension	Vd/F	212 L
COCCCOc1ccnc(C[S+]([O-])c2nc3ccccc3[nH]2)c1C (centres unmarked)	CYP3A4	enzyme activity, inhibitor		30 µM, 1 h, pH 7.4	inhibition	50 to 60%
COc1cc(O)c2c(c1)C(=O)c1cc(C)cc(O)c1C2=O	CYP3A4	enzyme activity, inhibitor	human, liver microsomes	pH 7.4, testosterone probe	Ki	6.07 µM
COc1ccc2c(c1)C[C@H]1[C@@H](OC(=O)c3ccccc3)[C@H](OC(C)=O)C(COC(=O)c3ccccc3)=C[C@H]1O2	RAW264.7	cell growth or viability, MTT		15 µM, 24 h	viability	91.9%
CCN1CCN(Cc2ccc(NC(=O)c3ccc(C)c(NC(=O)c4cncc(-c5cccs5)c4)c3)cc2C(F)(F)F)CC1			mouse, plasma	intraperitoneal, 30 mg/kg, single dose	Cmax	716 ng/mL
COc1ccc2[nH]c([S+]([O-])Cc3ncc(C)c(OC)c3C)nc2c1 (centres unmarked)	CYP3A4	enzyme activity, inhibitor		30 µM, 1 h, pH 7.4	inhibition	50 to 60%
NC(=S)NN=Cc1ncccc1N			human, plasma	oral	Vd/F	223 L
